Experimental data: ChEMBL document CHEMBL1158072, “Antioxidative phenolics from the fresh leaves of Ternstroemia japonica” (J Nat Prod, 2006)

Legend:
Kidney = assay: Antioxidant activity assessed as inhibition of total reactive oxygen species generation in Wistar rat kidney by 2',7'-dichlorofluorescein based fluorescence spectroscopy; format: functional, tissue-based
Method in brief: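 Rat kidney homogenate (postmicrosomal fraction) from freshly killed male Wistar rats, 150-200 g, mixed with samples in 10% EtOH (final 0.4%). DCHF-DA (12.5 mM, in EtOH, final 0.2%) added in 50 mM phosphate buffer pH 7.4 and incubated 37 °C for 30 min. DCF fluorescence read at ex 460/em 530 nm. Trolox positive control. IC50 reported as mean ± standard error, triplicate.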

[1] = Antioxidant activity assessed as inhibition of hydroxyl radical generation by fluorescence spectroscopy; format: functional
Method in brief: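 Test samples in 10% EtOH (final 0.4%) added to 1 mM H2O2 plus 0.2 mM FeSO4 and incubated 37 °C for 5 min. Esterase-treated 2 µM DCHF-DA (in EtOH) then added and fluorescence followed for 30 min at ex 460/em 530 nm. Trolox positive control. IC50 reported as mean ± standard error of triplicate experiments.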

[2] = Antioxidant activity assessed as peroxynitrite scavenging activity by fluorescence spectroscopy; format: functional
Method in brief: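 Authentic peroxynitrite oxidation of dihydrorhodamine 123 (final 5 µM) in N2-purged buffer of 90 mM NaCl, 50 mM Na3PO4, 5 mM KCl and 100 µM DTPA, pH 7.4. Fluorescence read 5 min after treatment with and without ONOO- at ex 480/em 530 nm. Signal taken as final minus background. DL-penicillamine positive control. IC50 reported as mean ± standard error, n = 3.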

Row | IC50 (Kidney) | IC50 [1] | IC50 [2] | SMILES
1 | 45.4 µM | 4.21 µM | 1.54 µM | O=C(Cc1ccc(O)c(O)c1)O[C@H]1[C@H](OCCc2cc(O)c(O)cc2O)O[C@H](CO)[C@@H](O)[C@@H]1O
2 | 82.2 µM | 5.28 µM | 13.5 µM | O=c1c(O[C@@H]2O[C@H](CO)[C@@H](O)[C@H](O)[C@H]2O[C@@H]2OC[C@@H](O)[C@H](O)[C@H]2O)c(-c2ccc(O[C@@H]3O[C@H](CO)[C@@H](O)[C@H](O)[C@H]3O)cc2)oc2cc(O)cc(O)c12
3 | – | – | 1.05 µM | CC(C)(S)C(N)C(=O)O (racemic) [DL-PENICILLAMINE]
4 | 39.3 µM | 3.41 µM | 1.69 µM | O=C(Cc1ccc(O)c(O)c1)O[C@H]1[C@H](OCCc2ccc(O)c(O)c2)O[C@H](CO)[C@@H](O)[C@@H]1O [TERNSTROSIDE A]
5 | 62.5 µM | 4.66 µM | 2.36 µM | O=C(Cc1ccc(O)cc1)O[C@H]1[C@H](OCCc2ccc(O)c(O)c2)O[C@H](CO)[C@@H](O)[C@@H]1O [TERNSTROSIDE B]
6 | 33.3 µM | 3.26 µM | 1.14 µM | O=C(Cc1ccc(O)c(O)c1)O[C@@H]1[C@@H](O)[C@H](OCCc2ccc(O)c(O)c2)O[C@H](CO)[C@H]1O [TERNSTROSIDE C]
7 | 66.9 µM | 6.5 µM | 3.85 µM | O=C(Cc1ccc(O)c(O)c1)OC[C@H]1O[C@@H](OCCc2ccc(O)c(O)c2)[C@H](O)[C@@H](O)[C@@H]1O [TERNSTROSIDE D]
8 | 55 µM | 4.72 µM | 2.56 µM | O=C(Cc1ccc(O)c(O)c1)O[C@H]1[C@H](OCCc2ccc(O)cc2)O[C@H](CO)[C@@H](O)[C@@H]1O [TERNSTROSIDE E]
9 | 29.5 µM | 2.83 µM | – | Cc1c(C)c2c(c(C)c1O)CCC(C)(C(=O)O)O2 (configuration not stated) [TROLOX]

Row | SMILES | IC50 (Kidney) | IC50 [1] | IC50 [2]
10 | O=c1c(O)c(-c2ccc(O)c(O)c2)oc2cc(O)cc(O)c12 [QUERCETIN] | 29.1 µM | 2.39 µM | 1.38 µM
